Read-outs that look alike come from different tables or passages of the source.
Experiments:
[1] = biological target: T1, homomeric human CNGA3 channels (Homo sapiens, UniProt Q16281); assay type: biochemical; conditions: for IMAX cAMP (Hill fit): normalized to maximum cGMP current; for EC50: read-out: K1/2 cGMP (Hill fit); for gating effect (increase in cGMP apparent affinity) compared with MMP9: within 40 min of exposure, MMP2 10 nM, trypsin 10 nM, collagenase 100 nM
T1 sequence (Q16281 1-694): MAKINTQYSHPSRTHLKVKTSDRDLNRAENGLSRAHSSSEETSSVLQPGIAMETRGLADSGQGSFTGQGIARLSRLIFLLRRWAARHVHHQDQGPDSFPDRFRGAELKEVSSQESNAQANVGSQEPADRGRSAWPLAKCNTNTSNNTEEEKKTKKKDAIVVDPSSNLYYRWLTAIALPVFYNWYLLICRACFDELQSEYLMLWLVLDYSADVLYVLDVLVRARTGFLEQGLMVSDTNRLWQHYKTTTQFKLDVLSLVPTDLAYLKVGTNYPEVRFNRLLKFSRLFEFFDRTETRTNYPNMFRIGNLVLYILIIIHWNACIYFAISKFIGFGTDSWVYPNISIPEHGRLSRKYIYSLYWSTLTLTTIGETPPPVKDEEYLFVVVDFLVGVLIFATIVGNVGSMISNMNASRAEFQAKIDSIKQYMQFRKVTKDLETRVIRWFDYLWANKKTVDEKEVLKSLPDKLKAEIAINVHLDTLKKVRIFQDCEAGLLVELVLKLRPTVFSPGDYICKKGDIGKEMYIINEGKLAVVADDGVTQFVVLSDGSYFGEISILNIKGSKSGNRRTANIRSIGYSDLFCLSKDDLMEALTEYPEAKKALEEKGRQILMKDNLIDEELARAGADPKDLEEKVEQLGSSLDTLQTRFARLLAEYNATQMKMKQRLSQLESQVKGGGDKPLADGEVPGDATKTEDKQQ

[2] = biological target: heteromeric CNGA1 + CNGB1 channels (UniProt Q00194+Q14028); assay type: biochemical, bovine CNGA1, human CNGB1; conditions: for EC50: read-out: K1/2 cGMP (Hill fit)
heteromeric CNGA1 + CNGB1 channels, sequence (Q14028 whole entry, one chain of several): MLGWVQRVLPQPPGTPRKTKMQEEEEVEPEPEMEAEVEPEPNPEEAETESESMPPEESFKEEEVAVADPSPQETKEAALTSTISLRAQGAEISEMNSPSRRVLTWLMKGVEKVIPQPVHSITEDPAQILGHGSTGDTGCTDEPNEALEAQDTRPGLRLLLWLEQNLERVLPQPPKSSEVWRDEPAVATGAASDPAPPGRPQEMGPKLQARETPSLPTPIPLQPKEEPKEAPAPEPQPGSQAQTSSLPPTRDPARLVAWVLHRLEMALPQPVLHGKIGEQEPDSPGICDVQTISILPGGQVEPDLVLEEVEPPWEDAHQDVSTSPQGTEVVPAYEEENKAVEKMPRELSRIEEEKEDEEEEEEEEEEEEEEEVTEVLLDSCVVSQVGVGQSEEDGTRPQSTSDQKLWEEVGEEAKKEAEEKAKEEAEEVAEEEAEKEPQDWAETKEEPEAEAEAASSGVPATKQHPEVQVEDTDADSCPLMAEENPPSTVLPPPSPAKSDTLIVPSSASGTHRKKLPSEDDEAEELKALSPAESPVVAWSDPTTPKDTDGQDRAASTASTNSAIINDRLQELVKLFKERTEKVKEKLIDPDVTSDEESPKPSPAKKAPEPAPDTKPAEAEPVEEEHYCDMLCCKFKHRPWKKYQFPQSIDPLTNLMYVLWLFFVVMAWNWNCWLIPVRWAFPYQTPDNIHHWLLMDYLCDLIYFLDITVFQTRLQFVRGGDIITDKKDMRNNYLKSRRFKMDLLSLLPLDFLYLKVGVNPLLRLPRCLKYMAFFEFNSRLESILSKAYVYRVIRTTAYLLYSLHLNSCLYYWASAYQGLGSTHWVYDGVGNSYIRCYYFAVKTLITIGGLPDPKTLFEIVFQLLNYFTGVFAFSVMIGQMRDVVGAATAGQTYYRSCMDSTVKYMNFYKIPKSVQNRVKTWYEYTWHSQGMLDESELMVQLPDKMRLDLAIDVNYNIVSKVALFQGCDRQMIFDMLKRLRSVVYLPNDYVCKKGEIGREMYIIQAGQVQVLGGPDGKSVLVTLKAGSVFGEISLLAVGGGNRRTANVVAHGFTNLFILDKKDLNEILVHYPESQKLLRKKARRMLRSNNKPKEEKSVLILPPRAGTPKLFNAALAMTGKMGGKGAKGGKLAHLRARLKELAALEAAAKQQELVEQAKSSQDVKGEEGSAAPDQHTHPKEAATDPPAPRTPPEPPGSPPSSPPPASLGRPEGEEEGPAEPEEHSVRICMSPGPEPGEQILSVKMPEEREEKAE

[3] = biological target: native rod photoreceptor CNG channels; assay: Inside-out patches excised from Xenopus rod outer segments; assay type: biochemical, Xenopus laevis
Procedure, shortened: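 Retinas dissected from Xenopus laevis into frog Ringer's (pH 7.6), and rod outer segments freed by gentle agitation. Inside-out patches (pipettes 3–6 MΩ) at 20–23°C, with 130 mM NaCl, 0.2 mM EDTA, 3 mM HEPES (pH 7.2) solutions.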

[4] = biological target: T2, heteromeric CNGA3 + CNGB3 channels (Homo sapiens, UniProt Q16281+Q9NQW8); assay type: biochemical
T2 sequence (Q16281 1-694): T1 sequence (Q16281 1-694)
T2 sequence (Q9NQW8 1-809): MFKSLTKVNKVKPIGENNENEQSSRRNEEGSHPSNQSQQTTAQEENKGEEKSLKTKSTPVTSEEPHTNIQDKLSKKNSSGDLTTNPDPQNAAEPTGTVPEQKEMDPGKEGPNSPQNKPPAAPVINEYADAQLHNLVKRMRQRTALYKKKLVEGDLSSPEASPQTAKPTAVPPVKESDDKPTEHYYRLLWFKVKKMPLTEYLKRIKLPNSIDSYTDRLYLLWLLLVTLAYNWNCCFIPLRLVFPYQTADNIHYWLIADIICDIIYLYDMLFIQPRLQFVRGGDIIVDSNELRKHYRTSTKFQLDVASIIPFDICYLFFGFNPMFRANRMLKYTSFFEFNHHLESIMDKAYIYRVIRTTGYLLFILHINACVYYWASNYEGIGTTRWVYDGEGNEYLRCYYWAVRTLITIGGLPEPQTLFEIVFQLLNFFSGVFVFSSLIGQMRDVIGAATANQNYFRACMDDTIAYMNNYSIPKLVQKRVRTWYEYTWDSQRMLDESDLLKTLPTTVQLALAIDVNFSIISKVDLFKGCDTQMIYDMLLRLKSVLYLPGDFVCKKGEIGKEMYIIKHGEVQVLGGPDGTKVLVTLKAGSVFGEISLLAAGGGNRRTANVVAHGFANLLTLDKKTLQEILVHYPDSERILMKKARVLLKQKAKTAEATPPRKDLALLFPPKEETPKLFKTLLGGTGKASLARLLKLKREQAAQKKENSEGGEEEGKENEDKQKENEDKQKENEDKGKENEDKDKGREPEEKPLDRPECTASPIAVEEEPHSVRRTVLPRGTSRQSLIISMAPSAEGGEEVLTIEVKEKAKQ

homomeric CNGA1 channels = biological target: T3, homomeric CNGA1 channels (Bos taurus, UniProt Q00194); assay: Inside-out patch-clamp of oocyte patches expressing rod homomeric CNGA1 channels; assay type: biochemical, bovine
T3 sequence (Q00194 1-690): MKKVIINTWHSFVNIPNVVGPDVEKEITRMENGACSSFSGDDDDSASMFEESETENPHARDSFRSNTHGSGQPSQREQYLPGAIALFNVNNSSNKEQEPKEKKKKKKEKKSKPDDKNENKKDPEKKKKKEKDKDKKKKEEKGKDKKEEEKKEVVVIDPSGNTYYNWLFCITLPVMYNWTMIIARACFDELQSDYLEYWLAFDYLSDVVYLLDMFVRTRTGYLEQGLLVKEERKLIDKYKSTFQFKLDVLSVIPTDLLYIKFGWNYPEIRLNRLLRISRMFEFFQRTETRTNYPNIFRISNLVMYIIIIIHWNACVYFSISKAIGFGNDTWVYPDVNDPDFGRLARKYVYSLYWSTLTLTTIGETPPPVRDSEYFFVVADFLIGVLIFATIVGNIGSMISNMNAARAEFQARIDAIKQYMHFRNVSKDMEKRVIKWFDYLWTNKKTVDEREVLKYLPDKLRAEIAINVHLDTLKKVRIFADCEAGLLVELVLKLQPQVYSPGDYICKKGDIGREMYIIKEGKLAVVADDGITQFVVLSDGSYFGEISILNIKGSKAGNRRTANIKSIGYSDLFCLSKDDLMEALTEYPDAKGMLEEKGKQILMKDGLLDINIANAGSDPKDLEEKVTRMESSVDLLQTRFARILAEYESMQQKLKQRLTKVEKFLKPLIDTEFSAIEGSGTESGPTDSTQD

[5] = representative control patch, t0 (Fig 1F)
[6] = representative control patch, t80 (Fig 1F)
[7] = representative control patch, t0 (Fig 9C)
[8] = representative control patch, t40 (Fig 9C)
[9] = representative control patch, t40 (Fig 4B)
[10] = representative control patch, t60 (Fig 1B)

Molecule: Nc1ncnc2c1ncn2[C@@H]1O[C@@H]2COP(=O)(O)O[C@H]2[C@H]1O [cAMP, cyclic adenosine monophosphate]
- efficacy of cAMP, IcAMP/IMAX ([1]; control patches, 60 min, n = 6): 0.15 ± 0.05
- nH cAMP (Hill fit) [1, 5]: 1.1
- IMAX cAMP (Hill fit) [1, 5]: 0.29
- nH cAMP (Hill fit) [1, 6]: 1.0
- IMAX cAMP (Hill fit) [1, 6]: 0.14

Molecule: Nc1nc2c(ncn2[C@@H]2O[C@@H]3COP(=O)(O)O[C@H]3[C@H]2O)c(=O)[nH]1 [cGMP, cyclic guanosine monophosphate]
- equilibrium constant for the allosteric transition (L) ([2]; A1+B1 control, cGMP, 40 min post excision (Fig 10B)): 20
- EC50 [2, 7]: 59.4 µM
- EC50 [2, 8]: 55.6 µM
- nH cGMP (Hill fit) [2, 7]: 2.3
- IMAX cGMP (Hill fit) ([2]; representative control patch, t0 (Fig 9C), normalized to maximum t0 cGMP current): 1.0
- nH cGMP (Hill fit) [2, 8]: 2.4
- equilibrium constant for the allosteric transition (L) ([1]; A3 control, cGMP, 80 min post excision, allosteric model fit (Fig 10A)): 180
- Hill slope nH, cGMP ([1]; control patches, 60 min, n = 6): 2.2 ± 0.2
- EC50 [1, 9]: 8 µM
- EC50 [1, 10]: 10.3 µM
- nH cGMP (Hill fit) ([1]; representative control patch, t0 (Fig 1B)): 2.9
- IMAX cGMP (Hill fit) ([1]; representative control patch, t0 (Fig 1B), normalized to maximum t0 cGMP current): 1.0
- nH cGMP (Hill fit) [1, 9]: 2.3
- nH cGMP (Hill fit) [1, 10]: 2.1
- EC50 ([3]; read-out: K1/2 cGMP (Hill fit), representative control patch, t0 (Fig 11A)): 19.3 µM
- EC50 ([3]; read-out: K1/2 cGMP (Hill fit), representative control patch, t25 (Fig 11A)): 28.1 µM
- EC50 ([3]; read-out: initial K1/2 cGMP, native CNG channels, initial value): 23.5 ± 2.1 µM
- nH cGMP (Hill fit) ([3]; representative control patch, t0 (Fig 11A)): 2.6
- nH cGMP (Hill fit) ([3]; representative control patch, t25 (Fig 11A)): 2.6
- 2 μM cGMP current, I2μM/IMAX ([4]; control, 80 min, n = 4-6): 0.03 ± 0.006
- EC50 ([4]; read-out: K1/2,GMP, time-matched control, 80 min, n = 4-6): 16.4 µM
- EC50 ([4]; read-out: K1/2 cGMP (Hill fit), representative control patch, t0 (Fig 8A)): 15.7 µM
- EC50 ([4]; read-out: K1/2 cGMP (Hill fit), representative control patch, t80 (Fig 8A)): 16.5 µM
- nH cGMP (Hill fit) ([4]; representative control patch, t0 (Fig 8A)): 2.1
- IMAX cGMP (Hill fit) ([4]; representative control patch, t0 (Fig 8A), normalized to maximum t0 cGMP current): 1.0
- nH cGMP (Hill fit) ([4]; representative control patch, t80 (Fig 8A)): 1.9
- equilibrium constant for the allosteric transition (L) (homomeric CNGA1 channels; A1 control, cGMP, 40 min post excision (Fig 10B)): 40
- nH cGMP (Hill fit) (homomeric CNGA1 channels; representative control patch, t0 (Fig 9A)): 2.2
- IMAX cGMP (Hill fit) (homomeric CNGA1 channels; representative control patch, t0 (Fig 9A), normalized to maximum t0 cGMP current): 1.0
- nH cGMP (Hill fit) (homomeric CNGA1 channels; representative control patch, t40 (Fig 9A)): 2.2

Molecule: CCCCNc1ccc(C(=O)OCCN(C)C)cc1 [tetracaine]
- effect on the increased persistent current after MMP9 ([4]; data not shown): inhibited

Molecule: collagenase
- gating effect (increase in cGMP apparent affinity) compared with MMP9 [1]: failed to produce similar gating effects

B1: MMP2: active human recombinant MMP2 (Calbiochem, PF023), closely related gelatinase/metalloproteinase (protein, UniProt P08253 110-660, looked up)
72 kDa type IV collagenase: YNFFPRKPKWDKNQITYRIIGYTPDLDPETVDDAFARAFQVWSDVTPLRFSRIHDGEADIMINFGRWEHGDGYPFDGKDGLLAHAFAPGTGVGGDSHFDDDELWTLGEGQVVRVKYGNADGEYCKFPFLFNGKEYNSCTDTGRSDGFLWCSTTYNFEKDGKYGFCPHEALFTMGGNAEGQPCKFPFRFQGTSYDSCTTEGRTDGYRWCGTTEDYDRDKKYGFCPETAMSTVGGNSEGAPCVFPFTFLGNKYESCTSAGRSDGKMWCATTANYDDDRKWGFCPDQGYSLFLVAAHEFGHAMGLEHSQDPGALMAPIYTYTKNFRLSQDDIKGIQELYGASPDIDLGTGPTPTLGPVTPEICKQDIVFDGIAQIRGEIFFFKDRFIWRTVTPRDKPMGPLLVATFWPELPEKIDAVYEAPQEEKAVFFAGNEYWIYSASTLERGYPKPLTSLGLPPDVQRVDAAFNWSKNKKTYIFAGDKFWRYNEVKKKMDPGFPKLIADAWNAIPDNLDAVVDLQGGGHSYFFKGAYYLKLENQSLKSVKFGSIKSDWLGC
- gating effect (increase in cGMP apparent affinity) compared with MMP9 [1]: indistinguishable from the effect produced by MMP9

B2: trypsin: extracellular serine protease, Trypsin-EDTA (Gibco, 25200) (protein, UniProt P00761 9-231, looked up)
Trypsin: IVGGYTCAANSIPYQVSLNSGSHFCGGSLINSQWVVSAAHCYKSRIQVRLGEHNIDVLEGNEQFINAAKIITHPNFNGNTLDNDIMLIKLSSPATLNSRVATVSLPRSCAAAGTECLISGWGNTKSSGSSYPSLLQCLKAPVLSDSSCKSSYPGQITGNMICVGFLEGGKDSCQGDSGGPVVCNGQLQGIVSWGYGCAQKNKPGVYTKVCNYVNWIQQTIAAN
modifications: EDTA
- gating effect (increase in cGMP apparent affinity) compared with MMP9 [1]: failed to produce similar gating effects
